Data taken from the EternaBench riboswitch data.

Tested on: MS2 coat protein
Assay: apparent Kd, MS2 coat protein; higher = weaker binding; RNA-MaP array; FMN 200 µM where present
How it was run: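 Apparent Kd: the median of filtered binding-curve fits from single clusters. Designs were transcribed on Illumina sequencing-chip clusters by stalled E. coli RNA polymerase and titrated with SNAP-549-labelled MS2 coat protein from 0.7 or 1.5 nM, doubling to 3 µM, in 100 mM Tris-HCl pH 7.5, 80 mM KCl, 4 mM MgCl2, BSA, DTT, yeast tRNA and Tween-20. Each series ran without and then with constant ligand, and green signal was normalised to red-channel RNA signal and control-cluster median Fmax.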

[1] = designed as: OFF switch for flavin mononucleotide, no ligand
[2] = ligand present: flavin mononucleotide, designed as: OFF switch for flavin mononucleotide
[3] = designed as: ON switch for flavin mononucleotide, no ligand
[4] = ligand present: flavin mononucleotide, designed as: ON switch for flavin mononucleotide

GUUAAACAUGAGGAUCACCCAUGUAAGGAUAUGCUGCGGUCGCGCUGACGUGACUGCAGCAGAAGGUACAAAUG
apparent Kd [1]: 105 nM | apparent Kd [2]: 66.9 nM

GUUAAACAUGAGGAUCACCCAUGUCAAUGUAGUCGAGGAUAUGGGCAGCUGUGAGGCGUACUAGAAGGCGAAAAGG
apparent Kd [3]: 270 nM | apparent Kd [4]: 57.5 nM

GUUAAUUAGUGAGGAUAUACAGUAUUUAAUACUGUAGAAGGCACAAUCCUCAAGACAUGAGGAUCACCCAUGUGAUAAUAAGAU
apparent Kd [1]: 54.4 nM | apparent Kd [2]: 203 nM

GUUACAUGAGGAUCACCCAUGUAUGUGUGGGAGUAAGUGUCUUAGGAUAUCUAUUAUUUAAAUUAAGAGAAGGAAGAUUGUUGU
apparent Kd [3]: 123 nM | apparent Kd [4]: 137 nM

GUUAUAAAGGUAGGAUAUAGUAUUAUAAUUAAAUUAGAAGGAUCUCACAUGAGGAUCACCCAUGUAAGAGGAUCACCCAUGUAU
apparent Kd [1]: 11.4 nM | apparent Kd [2]: 8.66 nM

GUUAUUGACAAGAAGGCAAACAUGAGGAUCACCCAUGUUCUACAUGGAUAUUGAGGAUAUUGCCAAUACAUGAGGAUCACCCAG
apparent Kd [1]: 63 nM | apparent Kd [2]: 68.8 nM

GUUAUUUAUGUAGGAUAUGCGAGGCGAGCCUAAGCAGAAGGACAUGAGGAUCACCCAUGUAUUGCGGUCUGCGUUCAGAUCGCU
apparent Kd [1]: 32.4 nM | apparent Kd [2]: 150 nM

GUUCUCGGAGGAUAUACACAGUGAGAACCCGCGCAAGCGGGACAUGAGGAUCACCCAUGUAGAAGGUCGAGCAA
apparent Kd [1]: 70.2 nM | apparent Kd [2]: 170 nM

GUUGAUGGAGGAUAUACUGCAGUGAUUGGCAAGAAUCCAGCACAUGAGGAUCACCCAUGUAGAAGGCCAUAACA
apparent Kd [1]: 25.8 nM | apparent Kd [2]: 63.5 nM

GUUGGGUGUCAUGUCGCACAUGAGGAUCACCCAUGUAGGAGGUAGGAUAUCCACGAGAAACAAGAGGAGAAGGGCCAUUAGCGU
apparent Kd [1]: 23.5 nM | apparent Kd [2]: 29.2 nM

GUUGGUUAUGUAGGAUAUGCGAGGCGAGCCUAAGCAGAAGGACAUGAGGAUCACCCAUGUAUUGCGGUCUGCGUUCAGAUCGCU
apparent Kd [1]: 36.2 nM | apparent Kd [2]: 156 nM

GUUGUACGAGGAUAUACAUGAGGAUCACCCAUGUGUGUUGUGGGCGACGUACGUUUAUGUAGAAGGCGUGCGGC
apparent Kd [1]: 63.6 nM | apparent Kd [2]: 115 nM

GUUGUGUAUGUAGGAUAUGCGAAGCAAAGCUUCGCAGAAGGACAUGAGGAUCACCCAUGUAUUGCAGCCUGCAAUCAGGCUGCU
apparent Kd [1]: 41.6 nM | apparent Kd [2]: 175 nM

GUUGUGUGAGGAUAUGCCUGGCCGUGUGGCCGGUUUGGGUGGCAGAAGGUACAUGAGGAUCACCCAUGUACGGG
apparent Kd [1]: 105 nM | apparent Kd [2]: 107 nM

GUUUACGCAUGAGGAUAUGCUCGCAUUUCAAGAGCAGAAGGUAUGUCUUUAGACAUGAGGAUCACCCAUGUAUUUAUCAUUGAA
apparent Kd [3]: 166 nM | apparent Kd [4]: 28.4 nM

GUUUCACAUGAGGAUCACCCAUGUGAGGAUAUGGACUUAUUGGCAAUAGUCGAUGGGUUCAGAAGGCGCGUGAU
apparent Kd [1]: 67.9 nM | apparent Kd [2]: 71.2 nM

GUUUUGGGAGGAUAUAUGUGGAUUAUUUUUGUAUGUUGUUUACAUGAGGAUCACCCAUGUAGAAGGUCUAGAGC
apparent Kd [1]: 102 nM | apparent Kd [2]: 211 nM

GUUUUUUUUAGUUCAUACUAUUUGAUAGAAGGUGAAAUAUAGACAUGAGGAUCACCCAUGUAAUUCAAGGAUAUGUAGUUACUC
apparent Kd [3]: 40.6 nM | apparent Kd [4]: 32.7 nM

UAAAAACAUGAGGAUCACCCAUGUGAGGAUAUCGAAAAAAAAAAAUUAAAAAAGGAAGCGAGAAGGUACGGGAU
apparent Kd [1]: 53.1 nM | apparent Kd [2]: 49.6 nM

UAAAAGAAAGUAAGGAUAUCUAAAUUGGAAAAGAGAGAGAAGGUACAUGAGGAUCACCCAUGUAGGGUAUCCGG
apparent Kd [1]: 52.1 nM | apparent Kd [2]: 72.8 nM

UAAAAGACUAGCAACUAACUCCACAUGAGGAUCACCCAUGUCUAGGAUAUGAGCAGCAAAGCUGCUUAGAAGGAGACGCUAGUC
apparent Kd [1]: 6.48 nM | apparent Kd [2]: 6.1 nM

UAAAAGCUAGGAUAUACAUGAGGAUCACCCAUGUCAACCACACGGAUGCGCCGAGCAUGUAGAAGGAGCACCGG
apparent Kd [1]: 18.2 nM | apparent Kd [2]: 24.1 nM

UAAAAUCAUGUAGGAUAUGCGUGGCGAAGCUAUGCAGAAGGACAUGAGGAUCACCCAUGUCUUACCUAGCGUACUAGGUUAAAG
apparent Kd [1]: 19.7 nM | apparent Kd [2]: 107 nM

UAAAAUCAUGUAGGAUAUGCGUGGCGAAGCUAUGCAGAAGGACAUGAGGAUCACCCAUGUCUUACUGUGCGUACACAGUUAAAG
apparent Kd [1]: 16.7 nM | apparent Kd [2]: 79.5 nM

UAAACAUGAGGAUCACCCAUGUAAAGAUCGGUAGUAGAGAGUGAGGAUAUACUAAAUUUUAUGGAGUAGAAGGCACUGGGUUCU
apparent Kd [3]: 40.1 nM | apparent Kd [4]: 32.3 nM

UAAAGACAUGAGGAUCACCCAUGUGAGGAUAUCGGAGAUAACGGAACAUCAAGUUCGGCGAGAAGGCACAGGAA
apparent Kd [1]: 53.9 nM | apparent Kd [2]: 58.1 nM

UAAAUGUGAGGAUAUUCGUUGAACUCGGAGACGAGUUUAACGGAGAAGGCACAUGAGGAUCACCCAUGUUCCUU
apparent Kd [1]: 20.4 nM | apparent Kd [2]: 211 nM

UAAAUUAACAAGAAGGCUAACAUGAGGAUCACCCAUGUUGUACAUGGAUAUAGAGGAUAUUGCUAAUAUUUAUUUAUCAUAAUU
apparent Kd [1]: 21.8 nM | apparent Kd [2]: 17.3 nM

UAACCGCAGCAGAAGGGACGUCGGGUGGACUAGUCAGGAUAUGCAUGCCGGCAUAGACAUGAGGAUCACCCAUGUACGAGUGGC
apparent Kd [3]: 347 nM | apparent Kd [4]: 87.5 nM

UAAGUCUAAUGAGGAUAUCGUAAUGAAACAUUAUGAGAAGGCAUACAAUCAUGAGGACAUGAGGAUCACCCAUGUUGUGACCAU
apparent Kd [3]: 33.6 nM | apparent Kd [4]: 16.2 nM

UAAUAAAACGAUCGGCGGUCCAUACAUGAGGAUCACCCAUGUAGAAGGCACUCUACAAAGUAGAGUGAGGAUAUACAAGAUCGA
apparent Kd [1]: 15 nM | apparent Kd [2]: 258 nM

UAAUAAUAAUAAUAAUGGACUGAUACAUGAGGAUCACCCAUGUAGGAUAUGCAGUGGAAUACACUGCAGAAGGACAUACAGUCC
apparent Kd [1]: 16.6 nM | apparent Kd [2]: 17.2 nM

UAAUAAUAAUAAUAGCAGUUUACAUGAGGAUCACCCAUGUAUAAGGAUAUCGUCAGGAAUACUGACGAGAAGGUAUACAUCUGC
apparent Kd [1]: 20.3 nM | apparent Kd [2]: 33.6 nM

UAAUCGUUGCAGAAGGUUAUUAUUAUAACGUGACACUUAACAUGAGGAUCACCCAUGUUUUUGAUGAAGGAUAUGCAACGGUAG
apparent Kd [1]: 8.04 nM | apparent Kd [2]: 7.71 nM

UAAUCUCAGAUAGGAUAUAUAGGAUAAUUUAAGACCGAACAUGAGGAUCACCCAUGUGAUUAUUCGUAGAAGGAUCAAUGACCC
apparent Kd [3]: 78.3 nM | apparent Kd [4]: 76.2 nM

UAAUUUUUAGUAAGGAUAUCGGUCCCAAGGGACAACGAGAAGGUACAUGAGGAUCACCCAUGUGAUUAAAGAAU
apparent Kd [1]: 28.2 nM | apparent Kd [2]: 221 nM

UACAAUCUAUCUGAGGAUAUCAUGAAAAAAACAUGAGGAUCACCCAUGUGCAGGAAAACUGCAUAUGAGAAGGCAGAUAGAUUGU
apparent Kd [3]: 770 nM | apparent Kd [4]: 25.7 nM

UACAUGAGGAUCACCCAUGUUUUGUCGUGUAUGGUAUUUAUCUAGGAUAUCAAUUGAUUUAAUUAUGAGAAGGAGAAUAUUAAU
apparent Kd [1]: 36.5 nM | apparent Kd [2]: 30.7 nM

UACCUCUCAGGAUAUGAGCAGCAGGACAUGAGGAUCACCCAUGUUAUAUAGGGUCCUGGUUUAGAAGGGAGCGAAU
apparent Kd [1]: 26 nM | apparent Kd [2]: 28.1 nM

UACGACUUCGUAGGAUAUGUAUUUCAUUUCUACAUGAGGAUCACCCAUGUUUGCAUUUUUUUUUGACAGAAGGACGUAAUCGUA
apparent Kd [3]: 15.4 nM | apparent Kd [4]: 10.5 nM

UACGGACAUGAGGAUCACCCAUGUGAGGAUAUCGAUAACGAUAGCAUAAUAUAAUCGGCGAGAAGGCACAGCGU
apparent Kd [1]: 32.7 nM | apparent Kd [2]: 40.9 nM

UAGAAGUCAGGAUAUGCAUGGCGGGACUUGCGUCGUGGCGUGCAGAAGGGACAUGAGGAUCACCCAUGUGGAGU
apparent Kd [1]: 179 nM | apparent Kd [2]: 230 nM

UAGAAGUCAGGAUAUGCUGCUCGUCACUUGCGUGAUGAGUAGCAGAAGGGACAUGAGGAUCACCCAUGUAAAGG
apparent Kd [1]: 208 nM | apparent Kd [2]: 424 nM

UAGAUGGGAGGAUAUACGUAGAUACAGAUUCAUGUAGUGCUACAUGAGGAUCACCCAUGUAGAAGGCCCGUCUU
apparent Kd [1]: 39.4 nM | apparent Kd [2]: 330 nM

UAGAUGGGAGGAUAUACGUAGAUACAGAUUCGUGUAGUGCUACAUGAGGAUCACCCAUGUAGAAGGCCCGUCUU
apparent Kd [1]: 13.6 nM | apparent Kd [2]: 22.9 nM

UAGAUGGGAGGAUAUACGUAGAUGCGGAUUCGUGUGGUGCUACAUGAGGAUCACCCAUGUAGAAGGCCCGUCUU
apparent Kd [1]: 17.1 nM | apparent Kd [2]: 72.2 nM

UAGAUGGGAGGAUAUGCGUAGAUACGGAUUCGUGUGGUGCUACAUGAGGAUCACCCAUGUAGAAGGCCCGUCUU
apparent Kd [1]: 12.8 nM | apparent Kd [2]: 18.6 nM

UAGAUUAGAAGUUAACAUGAGGAUCACCCAUGUAUUGGAACAGAGGAUAUGCAUGUUUGAUAGUAGCAGAAGGCUGAAGGUGGA
apparent Kd [3]: 98.1 nM | apparent Kd [4]: 104 nM

UAGCAAACGACCUGUGUGUGACAUGAGGAUCACCCAUGUUAGAGAAGGCCGAUAGCGCCGCGUACGGAGGAUAUCUGACAGGGA
apparent Kd [1]: 24.1 nM | apparent Kd [2]: 30.3 nM

UAGGACGUCGUAGGAUAUGUAGGAUAUUCCUACAUGAGGAUCACCCAUGUUGACAUGGAAGAAGGACAGAAGGACGAUGUCCAU
apparent Kd [3]: 224 nM | apparent Kd [4]: 4.61 nM

UAGGACUUCGUAGGAUAUGUAUUUGAUUUCUACAUGAGGAUCACCCAUGUUUGCAUUUUUUUUUGACAGAAGGACGUGGUCCUA
apparent Kd [3]: 16.8 nM | apparent Kd [4]: 13.2 nM

UAGGAUCAACGAGGAUAUAAUAGGUUCAAUUUUUUAUAUUGUUUACAUGAGGAUCACCCAUGUUAUUAGAAGGCGUAUGGGAUU
apparent Kd [3]: 53.5 nM | apparent Kd [4]: 36.9 nM

UAGGUACAUGAGGAUCACCCAUGUGAGGAUAUAGUUGAAGAUUGCGAGAGGGAGAGGACUAGAAGGCACAGUGG
apparent Kd [1]: 50.5 nM | apparent Kd [2]: 69 nM

UAGGUGUGAGGAUAUGGUAAAGAUAAGAUGAUGAAAGAACUCCAGAAGGCACAUGAGGAUCACCCAUGUAGAUG
apparent Kd [1]: 28 nM | apparent Kd [2]: 70.8 nM

UAGGUUGUCGUAGGAUAUGUAGGAUAUUCCUACAUGAGGAUCACCCAUGUUAGCAUGGAAGAAGGACAGAAGGACGAUGACCUU
apparent Kd [3]: 889 nM | apparent Kd [4]: 15.6 nM
